Experimental findings from ChEMBL document CHEMBL3813595, “Discovery of novel 5,6,7,8-tetrahydro[1,2,4]triazolo[4,3-a]pyridine derivatives as γ-secretase modulators (Part 2)” (Bioorg Med Chem, 2016) are described below.

SMILES strings stand for the structures.

Data set [1] can be described thus: Lipophilicity, logD of compound at pH 7.4 by retention time-based reverse phase chromatographic analysis. Type of data set: physicochemical. The conditions noted are these: buffer.
Data set [2] can be described thus: Drug uptake in C57BL/6J mouse cortex at 6 mg/kg, po after 3 hrs by LC/MS/MS analysis. Format: ADME, organism-based. The conditions noted are these: read-out: Drug uptake. An outline of the steps:
(§1)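 Male C57BL/6J mice, 9 weeks old, fed, n = 3, given a single oral dose of 6 mg/kg in 0.5% methylcellulose. Plasma and cortex collected at 3 h. Cortex homogenized in saline. Samples deproteinized with MeCN containing an internal standard, then diluted in ammonium formate/acetonitrile with 0.2% formic acid for analysis.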

A short description of data set [3]: Drug uptake in C57BL/6J mouse plasma at 6 mg/kg, po after 3 hrs by LC/MS/MS analysis. Type of data set: ADME, organism-based. The procedure, abridged: as §1
Data set [4] concerns Cortex. In words: Drug uptake in APP-transgenic Tg2576 mouse cortex at 3 to 6 mg/kg, po administered as single dose after 18 hrs by LC/MS/MS analysis. Type of data set: ADME, organism-based. The settings on record: in vivo, BLD = below limit of detection.
Data set [5] deals with Cortex. As to the kind of experiment: Drug uptake in APP-transgenic Tg2576 mouse cortex at 3 to 6 mg/kg, po administered as multiple dose by LC/MS/MS analysis. The settings on record: in vivo. Format: ADME, organism-based.
The subject of data set [6] is Plasma. As to the kind of experiment: Drug uptake in APP-transgenic Tg2576 mouse plasma at 3 to 6 mg/kg, po administered as multiple dose by LC/MS/MS analysis. The settings on record: in vivo. Format: ADME, organism-based.

Regarding `COc1cc(-c2nnc3n2CCCC3(Cc2ccc(F)c(F)c2)C(N)=O)ccc1-c1cnc(C)o1` (configuration not stated), the chromatographic logD in data set [1] worked out at 2.3.
The same measure, in the same setting: the result for `COc1cc(-c2nnc3n2CCCC3(Oc2ccc(F)c(F)c2)C(C)(C)O)ccc1-c1cnc(C)o1` (configuration not stated) reads 2.8; that for `COc1cc(-c2nnc3n2CCCC3(OC)c2ccc(Cl)c(Cl)c2)ccc1-c1cnc(C)o1` (configuration not stated), 3.7.
Same read-out and setting: the result for `COc1cc(-c2nnc3n2CCCC3(Cc2ccc(F)c(F)c2)C(=O)NCC(F)(F)F)ccc1-c1cnc(C)o1` (configuration not stated) reads 3.
Consider `COc1cc(-c2nnc3n2CCCC3(Cc2ccc(F)c(F)c2)C(C)=O)ccc1-c1cnc(C)o1` (configuration not stated), for which the chromatographic logD in data set [1] is 2.6.
In data set [1], `COc1cc(-c2nnc3n2CCCC32OCc3c(Cl)cccc3N(CC(F)(F)F)C2=O)ccc1-c1cnc(C)o1` (configuration not stated) had a chromatographic logD of 2.8.
`COc1cc(-c2nnc3n2CCCC32Cc3ccccc3N(CC(F)(F)F)C2=O)ccc1-c1cnc(C)o1` (configuration not stated) registered a chromatographic logD in data set [1] of 2.4.
In data set [1], `COc1cc(-c2nnc3n2CCC[C@]3(Oc2cc(F)c(F)c(F)c2)C(C)(C)O)ccc1-c1cnc(C)o1` showed a chromatographic logD of 3.2. Moreover, the results for the concentration at 3 h in data set [2] and in data set [3] were 677 ng/g and 3310 ng/mL, respectively. Further, the Drug uptake result was “BLD” in data set [4], “Not Active” in data set [5] and “Not Active” in data set [6].
In data set [1], `COc1cc(-c2nnc3n2CCCC3(O)c2ccc(Cl)c(Cl)c2)ccc1-c1cnc(C)o1` (configuration not stated) gave a chromatographic logD of 2.9.
Regarding `COc1cc(-c2nnc3n2CCCC3(CNC(C)=O)c2ccc(Cl)c(Cl)c2)ccc1-c1cnc(C)o1` (configuration not stated), in data set [1], the chromatographic logD turned out to be 3.2.
`COc1cc(-c2nnc3n2CCCC3(CN)c2ccc(Cl)c(Cl)c2)ccc1-c1cnc(C)o1` (configuration not stated) displayed a chromatographic logD in data set [1] of 3.1.
In the case of `COc1cc(-c2nnc3n2CCCC3(Cc2ccc(F)c(F)c2)C(C)(C)O)ccc1-c1cnc(C)o1` (configuration not stated), the chromatographic logD in data set [1] came out at 3. The chromatographic logD values of the last two compounds are within 0.2 log units of each other.
For the compound `COc1cc(-c2nnc3n2CCCC3(Oc2cc(F)c(F)c(F)c2)C(C)(C)O)ccc1-c1cnc(C)o1` (configuration not stated), in data set [1], the chromatographic logD came out at 3.2.
On the same count and under the same terms, the result for `COc1cc(-c2nnc3n2CCCC3(c2ccc(F)c(F)c2)C(C)(C)O)ccc1-c1cnc(C)o1` (configuration not stated) reads 2.9; that for `COc1cc(-c2nnc3n2CCCC3(Cc2ccc(F)c(F)c2)C(=O)N(C)CC(F)(F)F)ccc1-c1cnc(C)o1` (configuration not stated), 2.9; that for `COc1cc(-c2nnc3n2CCCC32OCc3ccccc3N(CC(F)(F)F)C2=O)ccc1-c1cnc(C)o1` (configuration not stated), 2.2.
On the same count and under the same terms, the figure for `COc1cc(-c2nnc3n2CCCC3(CO)Cc2ccc(F)c(F)c2)ccc1-c1cnc(C)o1` (configuration not stated) is 2.5; for `COc1cc(-c2nnc3n2CCCC32COc3ccccc3N(CC(F)(F)F)C2=O)ccc1-c1cnc(C)o1` (configuration not stated) it is 2.5; for `COc1cc(-c2nnc3n2CCCC32OCc3c(cccc3C(F)(F)F)N(CC(F)(F)F)C2=O)ccc1-c1cnc(C)o1` (configuration not stated) it is 2.9.
For `COc1cc(-c2nnc3n2CCCC32C(=O)N(CC(F)(F)F)c3ccccc32)ccc1-c1cnc(C)o1` (configuration not stated), in data set [1], the chromatographic logD was 2.2.
The same measure, in the same setting: the result for `COc1cc(-c2nnc3n2CCCC3(c2ccc(Cl)c(Cl)c2)C(C)(C)O)ccc1-c1cnc(C)o1` (configuration not stated) reads 3.7; that for `COc1cc(-c2nnc3n2CCC[C@@]3(Oc2cc(F)c(F)c(F)c2)C(C)(C)O)ccc1-c1cnc(C)o1`, 3.2.

By chromatographic logD is commonly meant lipophilicity estimated from chromatographic retention.
